Screening data: PubChem, The Scripps Research Institute Molecular Screening Center
Sampled rows, rich in hits. Any-hit rate of the full collection: about 3.6%.
IMP-1 inh: IMP-1 metallo-beta-lactamase inhibitors, primary screen, biochemical, epi-absorbance readout, Pseudomonas aeruginosa enzyme | metallo-beta-lactamase IMP-1 (Pseudomonas aeruginosa) | purified IMP-1, nitrocefin hydrolysis, epi-absorbance fluorescence | inhibition, % at 5.6 µM | 0.45% of 290,000 active | AID 1556, 2009;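 active = inhibition above the mean plus 3 SD of all compounds in the same screening run, cut at about 4.5% in these data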
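system = purified recombinant IMP-1 beta-lactamase | amount = 0.2 nM IMP-1, as dispensed | medium = HEPES buffer pH 7.1 with ZnSO4 and Brij 35 | times = 25 °C, 15 min preincubation, 25 min reaction | detection = plate fluorescence quenching by hydrolysis product, ex 480/em 530 nm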
PAFAH1B2 FP inh: PAFAH1B2 enzyme inhibitors, primary screen, biochemical, fluorescence polarization, human; recombinant PAFAH1B2, FP-rhodamine activity probe; inhibition, % at 3.39 µM; 1.2% of 340,000 active;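 active = inhibition above the mean of all tested compounds plus 3 SD, cut at about 24% in these data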
Target sequence (P68402 whole entry, looked up): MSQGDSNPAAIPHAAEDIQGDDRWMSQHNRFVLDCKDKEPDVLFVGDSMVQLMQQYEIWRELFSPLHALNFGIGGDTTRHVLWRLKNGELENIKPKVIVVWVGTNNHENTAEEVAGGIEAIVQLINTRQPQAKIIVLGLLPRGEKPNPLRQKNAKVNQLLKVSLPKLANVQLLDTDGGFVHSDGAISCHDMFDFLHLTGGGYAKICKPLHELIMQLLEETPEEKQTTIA
pPAFAH inh: pPAFAH enzyme inhibitors, primary screen, biochemical, fluorescence polarization, human; recombinant pPAFAH, FP-rhodamine probe fluorescence polarization; 1.5% of 330,000 active; inhibition, % at 3.39 µM;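 active = inhibition above the mean inhibition across the screen plus 3 SD, cut at about 25% in these data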;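 note: inhibitors block binding of the rhodamine activity-based probe so polarization drops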
PAFAH2 FP inh: PAFAH2 enzyme inhibitors, primary screen, biochemical, fluorescence polarization, human; AID 492956, 2010; Platelet-activating factor acetylhydrolase 2, cytoplasmic (Homo sapiens), Q99487; inhibition, % at 3.39 µM; recombinant PAFAH2, FP-rhodamine activity probe; 0.99% of 340,000 active;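 active = inhibition above the mean over all tested compounds plus 3 SD, cut at about 30% in these data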;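 note: inhibitors block probe labeling of enzyme so polarization drops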
PAFAH1B3 FP inh: PAFAH1B3 enzyme inhibitors, primary screen, biochemical, fluorescence polarization, human; recombinant PAFAH1B3, FP-rhodamine probe; 0.28% of 340,000 active; inhibition, % at 3.39 µM;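 active = inhibition above the screen-wide average of all tested compounds plus 3 SD, cut at about 25% in these data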
Target sequence (Q15102 whole entry, looked up): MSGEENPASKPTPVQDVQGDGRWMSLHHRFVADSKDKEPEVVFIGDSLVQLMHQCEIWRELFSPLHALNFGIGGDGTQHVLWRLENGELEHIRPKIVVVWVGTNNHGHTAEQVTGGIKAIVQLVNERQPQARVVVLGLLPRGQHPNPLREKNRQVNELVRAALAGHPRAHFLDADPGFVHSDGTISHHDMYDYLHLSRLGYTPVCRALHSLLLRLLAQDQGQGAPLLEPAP
VIM-2 inh: VIM-2 metallo-beta-lactamase inhibitors, primary screen, biochemical, epi-absorbance readout, Pseudomonas aeruginosa enzyme; purified VIM-2, nitrocefin hydrolysis, epi-absorbance fluorescence; inhibition, % at 5.6 µM; 0.89% of 290,000 active; AID 1527, 2009;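 active = inhibition above the mean of all tested compounds plus 3 SD, cutoff set per screening run, cut at about 7.5% in these data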;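 note: red hydrolysis product quenches plate fluorescence so inhibitors raise well fluorescence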
pPAFAH FP conf: pPAFAH (PLA2G7) enzyme inhibitors, confirmation, biochemical, fluorescence polarization, human; shares compounds with pPAFAH inh; recombinant pPAFAH, FP-Rh probe fluorescence polarization; 72% of 2,300 active; AID 463230, 2010; inhibition, % at 3.39 µM;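 active = mean inhibition of the triplicate above the hit cutoff set for the earlier primary screen, cut at about 25% in these data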
A number is an active result.

O=C(Nc1ccncc1)C1CCN(S(=O)(=O)c2ccc(Cl)c(C(F)(F)F)c2)CC1 was read as PAFAH1B2 FP inh inactive, pPAFAH inh inactive, PAFAH2 FP inh inactive and PAFAH1B3 FP inh inactive.
For CCC(=O)N1CCc2cc(OC)c(OC)cc2C1COc1ccc(F)cc1 (configuration not stated) the results were IMP-1 inh inactive, PAFAH1B2 FP inh inactive, pPAFAH inh inactive, PAFAH2 FP inh inactive, PAFAH1B3 FP inh inactive and VIM-2 inh inactive.
Screening CC(=O)Nc1ccc(SCC(=O)NC(=O)c2ccc(S(=O)(=O)N(C)C)cc2)cc1 returned PAFAH1B2 FP inh inactive, pPAFAH inh inactive, PAFAH2 FP inh inactive and PAFAH1B3 FP inh inactive.
COc1ccc(NC(=S)NNc2ccc(S(=O)(=O)Nc3ccccc3C(=O)O)cc2[N+](=O)[O-])cc1 was read as IMP-1 inh inactive, PAFAH1B2 FP inh inactive, pPAFAH inh 58, PAFAH2 FP inh 64, PAFAH1B3 FP inh 27, VIM-2 inh inactive and pPAFAH FP conf 82.
O=C(N/N=C/c1ccccc1)c1ccc(-c2ccccc2)cc1 was read as IMP-1 inh inactive, PAFAH1B2 FP inh inactive, pPAFAH inh 69, PAFAH2 FP inh inactive, PAFAH1B3 FP inh inactive, VIM-2 inh inactive and pPAFAH FP conf inactive.
For CCOC(=O)c1cc(C)n(Cc2ccccc2)c1C the results were IMP-1 inh inactive, PAFAH1B2 FP inh inactive, pPAFAH inh inactive, PAFAH2 FP inh inactive, PAFAH1B3 FP inh inactive and VIM-2 inh inactive.
`Nc1c(NC=O)c(=O)n(Cc2ccccc2)c(=O)n1Cc1ccccc1` gave PAFAH1B2 FP inh inactive, pPAFAH inh inactive, PAFAH2 FP inh inactive and PAFAH1B3 FP inh inactive.
For COc1ccc(S(=O)(=O)Nc2ccc(F)cc2)cc1N(C)S(=O)(=O)c1ccc(Cl)cc1 the results were IMP-1 inh inactive, PAFAH1B2 FP inh inactive, pPAFAH inh 38, PAFAH2 FP inh inactive, PAFAH1B3 FP inh inactive, VIM-2 inh inactive and pPAFAH FP conf 35.
`Cc1nn(-c2ccccc2)c(Cl)c1/C=N/Nc1ccc(S(=O)(=O)Nc2ccccc2C(=O)O)cc1[N+](=O)[O-]` gave IMP-1 inh inactive, PAFAH1B2 FP inh inactive, pPAFAH inh 47, PAFAH2 FP inh inactive, PAFAH1B3 FP inh inactive, VIM-2 inh inactive and pPAFAH FP conf 78.
For CC(=O)N1CCC(=NNC(=O)c2cc3ccccc3cc2O)CC1 the results were IMP-1 inh inactive, PAFAH1B2 FP inh inactive, pPAFAH inh 44, PAFAH2 FP inh inactive, PAFAH1B3 FP inh inactive, VIM-2 inh inactive and pPAFAH FP conf inactive.
`CCOC(=O)c1c(CC(C)C)csc1NC(=O)c1ccccc1C(=O)O` gave IMP-1 inh inactive, PAFAH1B2 FP inh inactive, pPAFAH inh inactive, PAFAH2 FP inh inactive, PAFAH1B3 FP inh inactive and VIM-2 inh inactive.
For O=C(C1=C(O)C(=O)N(c2nc3ccc(Cl)cc3s2)C1c1ccco1)c1ccco1 (configuration not stated) the results were PAFAH1B2 FP inh inactive, pPAFAH inh 49, PAFAH2 FP inh inactive, PAFAH1B3 FP inh inactive and pPAFAH FP conf 38.
O=C(NCc1ccc(F)cc1)c1c2c(nc3ccccc13)CCC2 was read as IMP-1 inh inactive, PAFAH1B2 FP inh inactive, pPAFAH inh 36, PAFAH2 FP inh inactive, PAFAH1B3 FP inh inactive, VIM-2 inh inactive and pPAFAH FP conf 25.
For CN=c1scc(-c2cccs2)n1/N=C/c1ccc(O)c(O)c1O the results were IMP-1 inh inactive, PAFAH1B2 FP inh inactive, pPAFAH inh 51, PAFAH2 FP inh inactive, PAFAH1B3 FP inh inactive, VIM-2 inh inactive and pPAFAH FP conf 65.
Screening CCOc1ccc(C=NNc2ccc(S(=O)(=O)Nc3ccccc3C(=O)O)cc2[N+](=O)[O-])cc1 returned PAFAH1B2 FP inh inactive, pPAFAH inh 57, PAFAH2 FP inh inactive, PAFAH1B3 FP inh inactive and pPAFAH FP conf 86.
Cc1ccccc1C(=O)N1CCN(c2ccc(NC(=O)c3ccc([N+](=O)[O-])o3)cc2)CC1 was read as IMP-1 inh inactive, PAFAH1B2 FP inh inactive, pPAFAH inh inactive, PAFAH2 FP inh inactive, PAFAH1B3 FP inh inactive and VIM-2 inh inactive.
Cc1ccc(CNC(=O)CN2C(=O)NC3(CCCC3)C2=O)cc1 was read as PAFAH1B2 FP inh inactive, pPAFAH inh inactive, PAFAH2 FP inh inactive and PAFAH1B3 FP inh inactive.
O=C(COC(=O)c1ccc2c(c1Cl)C(=O)c1ccccc1C2=O)NC1CCCCC1 was read as IMP-1 inh inactive, PAFAH1B2 FP inh inactive, pPAFAH inh 52.8, PAFAH2 FP inh 44.4, PAFAH1B3 FP inh inactive, VIM-2 inh inactive and pPAFAH FP conf 49.9.
`O=C(Nc1ccc(S(=O)(=O)Nc2ccccc2)cc1)C1COc2ccccc2O1` (configuration not stated) gave IMP-1 inh inactive, PAFAH1B2 FP inh inactive, pPAFAH inh 40, PAFAH2 FP inh inactive, PAFAH1B3 FP inh inactive, VIM-2 inh inactive and pPAFAH FP conf 35.
For Cc1ccc(S(=O)(=O)Nc2cc(=O)[nH]c(SCc3ccc(Cl)cc3)n2)cc1 the results were IMP-1 inh inactive, PAFAH1B2 FP inh inactive, pPAFAH inh inactive, PAFAH2 FP inh inactive, PAFAH1B3 FP inh inactive and VIM-2 inh inactive.
For CNc1ccc(Br)cc(C(=O)/C=C/c2ccc(Cl)cc2Cl)c1=O the results were IMP-1 inh inactive, PAFAH1B2 FP inh inactive, pPAFAH inh 51, PAFAH2 FP inh 30, PAFAH1B3 FP inh inactive, VIM-2 inh inactive and pPAFAH FP conf 36.
`O=C(CNS(=O)(=O)c1ccccc1)OCC(=O)c1c[nH]c2ccccc12` gave PAFAH1B2 FP inh inactive, pPAFAH inh inactive, PAFAH2 FP inh inactive and PAFAH1B3 FP inh inactive.
For Cc1cnc(C(=O)OCC(=O)Nc2ccc(C)c(S(=O)(=O)N(C)C)c2)cn1 the results were IMP-1 inh inactive, PAFAH1B2 FP inh inactive, pPAFAH inh inactive, PAFAH2 FP inh inactive, PAFAH1B3 FP inh inactive and VIM-2 inh inactive.
Screening CNc1ccc(Br)cc(C(=O)/C=C/c2cccc(OC)c2)c1=O returned IMP-1 inh 10, PAFAH1B2 FP inh inactive, pPAFAH inh 36, PAFAH2 FP inh inactive, PAFAH1B3 FP inh inactive, VIM-2 inh inactive and pPAFAH FP conf inactive.
Cc1ccc(S(=O)(=O)NCCC(=O)O)cc1 was read as IMP-1 inh inactive, PAFAH1B2 FP inh inactive, pPAFAH inh inactive, PAFAH2 FP inh inactive, PAFAH1B3 FP inh inactive and VIM-2 inh inactive.
Cc1cccc(NC(=O)CSc2nnc(C)c(C)n2)c1 was read as IMP-1 inh inactive, PAFAH1B2 FP inh inactive, pPAFAH inh inactive, PAFAH2 FP inh inactive, PAFAH1B3 FP inh inactive and VIM-2 inh inactive.
Screening CCn1c(N)cc(=O)[nH]c1=S returned PAFAH1B2 FP inh inactive, PAFAH2 FP inh inactive and PAFAH1B3 FP inh inactive.
